Source: PubChem BioAssay AID624467 (The Scripps Research Institute Molecular Screening Center, 2012)
The whole screen tested about 360,000 compounds, of which about 3,600 (1%) were called active. The entries come from a sample that favours actives as a whole. Values without a mark were called inactive.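 The calls were made as follows: active = activation above the mean activation of all test compounds in the run plus 3 SD (cut at about 38% in these data); inactive = the rest.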

target: Trace amine-associated receptor 1 (Homo sapiens) (UniProt Q96RJ0); experiment: human TAAR1 agonists, primary screen, Fluo-8 calcium fluorescence, CHO RD-HGA16 cells (AID 624467); details: CHO RD-HGA16 TAAR1, Fluo-8 calcium fluorescence; at 3 µM; stronger effect = higher value; vehicle wells 0%, saturating PEA agonist 100%
Sequence (Q96RJ0 whole entry, looked up): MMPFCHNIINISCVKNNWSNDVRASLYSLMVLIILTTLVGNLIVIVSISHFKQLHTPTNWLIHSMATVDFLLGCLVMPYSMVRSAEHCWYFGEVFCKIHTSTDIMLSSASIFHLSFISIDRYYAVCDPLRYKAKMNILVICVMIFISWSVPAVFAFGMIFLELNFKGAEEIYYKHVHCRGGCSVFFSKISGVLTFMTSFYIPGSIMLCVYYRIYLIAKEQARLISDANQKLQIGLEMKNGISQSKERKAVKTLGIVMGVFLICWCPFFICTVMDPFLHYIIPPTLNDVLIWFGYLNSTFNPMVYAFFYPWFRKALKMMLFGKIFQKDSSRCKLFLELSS
Procedure, shortened: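 Signal – calcium-sensitive Fluo-8 signal, excitation 470-495, emission 515-575 nm · System – RD-HGA16 (CHO) cells co-expressing Gα16 and hTAAR1 · Incubation – 17-24 h seeding, 75 min 37 °C dye, 30 min RT · Compound dosing – 3 µM single concentration · Repeats – no replicates (n 1)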

With `S=C(NCCCc1cnc[nH]1)NCCCN(Cc1ccc(Cl)c(Cl)c1)c1ccc(Br)cn1` the activation was 44.3% (active).
With `OC(CNCCc1ccc(Cl)cc1Cl)COc1ccccc1` (centres undefined) the activation was 86% (active).
With `Cc1ccccc1CN1C(=O)c2ccccc2Sc2ccc(C(=O)NCCCN3CCOCC3)cc21` the activation was 40.1% (active).
`c1ccc2c(c1)OCC(CNc1ncnc3nc[nH]c13)O2` (centres undefined) was tested, and the activation was 225% (active).
In the case of `Cc1ccc(Sc2cc(N3CCOCC3)nc(-c3ccccc3)n2)cc1`, the activation is reported as 48.2% (active).
In the case of `c1ccc(C2CNCc3c2ccc2ccccc32)cc1` (centres undefined), the activation is reported as 82% (active).
`COc1ccc(NS(=O)(=O)c2ccc(NC(=S)NC(=O)CC(C)C)cc2)cc1` was tested, and the activation was 42.2% (active).
`COc1ccc(C(C(O)C(=O)c2c[nH]c3ccccc23)N2CCN(c3ccccc3)CC2)cc1` (centres undefined) was tested, and the activation was 39.9% (active).
With `O=C(Nc1cccc(NC(=O)c2ccc(Br)cc2)c1)c1ccccc1` the activation was 63.2% (active).
`N#CNC1=NCN(CCc2ccccc2)CN1` was tested, and the activation was 63.9% (active).
With `COCCCn1c(Cc2csc(Nc3cccc(Cl)c3)n2)nnc1SCC(=O)OC1CCCCC1` the activation was 52.8% (active).
In the case of `C[C@H](NC(=O)c1ccccc1)C(=O)OCC(=O)c1c[nH]c2ccccc12`, the activation is reported as 70% (active).
For `CCc1ccc(-c2nn(-c3ccccc3)cc2CSC(=N)N)cc1`, the activation was 99.3% (active).
`Cc1cc(C)c([N+](=O)[O-])cc1-c1ccc(/C=N/NC(=O)c2nonc2N)o1` was tested, and the activation was 41% (active).
`O=C(Cc1ccc(Cl)cc1)NC(=S)Nc1ccccc1O` was tested, and the activation was 138% (active).
For `Cc1ccccc1NC(=S)NC(=O)Cc1ccc(Cl)cc1`, the activation was 82.3% (active).
In the case of `S=C(NCCc1ccccc1)N1CCn2cccc2C1c1ccncc1` (centres undefined), the activation is reported as 96.1% (active).
`O=c1cnnc(Nc2ccccc2)[nH]1` was tested, and the activation was 53% (active).
For `O=C(Nc1cccc(-c2cccc(Cl)c2)c1)C1CCN(C2CCC2)CC1`, the activation was 45.3% (active).

Going from `NCCCNC(=S)NCCCN(Cc1ccc(Cl)cc1)c1ccc(Br)cn1` to `Fc1ccccc1CNC(=S)Nc1ccc(Cl)cc1`, the activation falls from 24.3% to 5.04%.

First: COC(=O)C1=C(C)N(Cc2ccc(C(F)(F)F)cc2)C(=NCc2ccc(C(F)(F)F)cc2)NC1c1cccc(Cl)c1 (centres undefined)
Second: COC(=O)C1=C(C)N(Cc2ccc(F)cc2)C(=S)NC1c1cccc(Cl)c1 (centres undefined)
The activation of the first is higher: 16.8% for the first, -0.89% for the second.

Going from `O=C(CCC1CCCN(Cc2ccc(O)c(Cl)c2)C1)NCc1ccccc1F` (centres undefined) to `CCn1cc(CN2CCC(C(=O)Nc3cccc(-c4cccc(Cl)c4)c3)CC2)cn1`, the activation rises from 5.41% to 16.6%.

Going from `CCC(C)C(N=C1NS(=O)(=O)c2ccccc21)C(=O)N1CCC(C)CC1` (centres undefined) to `CCc1ccc(-c2nn(-c3ccccc3C)cc2C(=O)N2CCN(C3CCS(=O)(=O)C3)CC2)cc1` (centres undefined), the activation falls from 5.5% to 1.27%.

First: COc1ccccc1-c1ccc([C@@H]2C[C@H]3[C@H](CON3C)CN2S(=O)(=O)c2cc(Cl)cc(Cl)c2)cc1
Second: C=CCN1CN(S(=O)(=O)c2ccc(OC)cc2)c2nc3ccccc3nc21
The activation of the first is lower: 0.17% for the first, 2.16% for the second.

First: COc1ccc(OCC(O)CNC(=O)Nc2ccc(Cl)cc2)cc1 (centres undefined)
Second: COc1ccc(NC(=O)C2(C)Cc3c(-c4ccc(C(N)=O)cc4)ccnc3O2)cc1 (centres undefined)
The activation of the first is higher: 9.53% for the first, 1.37% for the second.

Going from `OC(COc1ccccc1)CN1CCN(c2cccc(Cl)c2)CC1` (centres undefined) to `O=C1CCN(CCc2ccccc2)CCN1CCOc1ccccc1`, the activation rises from 4.5% to 19.8%.

Compared with `CC1CN(S(=O)(=O)c2cccc(C(F)(F)F)c2)CN1C(=O)N1CCOCC1` (centres undefined), `O=C(NCc1ccccc1)[C@H]1CCCN1C(=O)[C@H]1CCCN1C(=O)N1CCOCC1` is higher in activation: -1.03% for the first, 1.52% for the second.

Going from `CCOC(=O)[C@]12CCCC=C1N(CCC1=CCCCC1)C(=O)[C@H](CC(=O)N1CCOCC1)C2` to `O=C(NCCCN1CCCCC1)c1ccc2c(c1)NC(=O)C(N1CCOCC1)S2` (centres undefined), the activation rises from -0.62% to 3.95%.

First: CCS(=O)(=O)N1CCN(C(=O)c2cccs2)CC1
Second: CCOC(=O)N1CCN(C(=O)c2ccccc2SCC(=O)NCC2CCCCC2)CC1
The activation of the first is higher: 3.03% for the first, 2.29% for the second.

Going from `COC(=O)c1ccc(CN2C(=O)[C@]3(OCCC=C[C@H]3C)c3c(Br)cccc32)cc1` to `O=C(COC(=O)c1ccc(F)cc1)NCC1COc2ccccc2O1` (centres undefined), the activation falls from 2.59% to 0.46%.

Compared with `CCC1=Nc2cc(C(=O)NCCCN3CCOCC3)ccc2Sc2ccc(Br)cc21`, `O=C(NCCCN1CCOCC1)c1cn(-c2ccccc2)nc1-c1ccc(F)cc1` is lower in activation: 9.87% for the first, 3.53% for the second.

Going from `COC(=O)c1c(-c2ccc(OC)cc2)c2c(c3c4cc(OC)ccc4n(S(=O)(=O)c4ccc(F)cc4)c13)C(=O)N(C)C2` to `COc1cc(NS(=O)(=O)c2ccc(NC(=S)NC(=O)c3ccccc3)cc2)nc(OC)n1`, the activation falls from -0.58% to -5.7%.

Going from `O=C(COc1ccc(F)cc1Br)NCC1COc2ccccc2O1` (centres undefined) to `O=C(COC(=O)CCc1c[nH]c2ccccc12)Nc1cccc(Cl)c1`, the activation rises from -1.29% to 3.56%.

First: CN(c1ccccc1)S(=O)(=O)c1ccc(C(=O)NCc2cccnc2)cc1
Second: O=S(=O)(Cc1cc(Sc2ccccc2)nc(-c2ccccc2)n1)c1ccccc1
The activation of the first is lower: 3.27% for the first, 11.3% for the second.

Going from `Cc1cc(N2CCOCC2)nc2ccc(NC(=S)N3CCN(Cc4ccccc4)CC3)cc12` to `CCn1cc(CN2CCC(C(=O)Nc3cccc(-c4cccc(Cl)c4)c3)CC2)c(C)n1`, the activation rises from 7.44% to 19.7%.

Going from `c1ccc2c(CCN3CCNC[C@H]3Cc3cccc4ccccc34)cccc2c1` to `Brc1ccc(COCCc2cn(Cc3ccccc3)c3ccccc23)cc1`, the activation falls from 33.5% to 0.28%.

First: O=C(COC(=O)c1cc(-c2cccs2)nn1-c1ccccc1)Nc1cc([N+](=O)[O-])ccc1Cl
Second: O=C(COC(=O)c1ncc(Cl)c(Cl)c1Cl)NNC(=O)c1ccccc1
The activation of the first is higher: 7.58% for the first, 4.83% for the second.

Going from `Cc1ccc(N2C(=O)CC(NCc3ccc4c(c3)OCO4)C2=O)cc1Cl` (centres undefined) to `COC(=O)[C@]12C[C@H](CC(=O)NCCCCc3ccccc3)C(=O)N(Cc3ccc4c(c3)OCO4)C1=C[C@H](C(C)(C)C)O[C@@H]2C`, the activation rises from 1.12% to 5.91%.

Going from `CSCCC(NS(=O)(=O)c1ccc2c(c1)oc(=O)n2C)C(=O)NC1CCCc2ccccc21` (centres undefined) to `Cc1ccc(NS(=O)(=O)c2ccc3c(c2)oc(=O)n3C)c(C)c1`, the activation falls from 4.94% to 3.17%.

Going from `COC(=O)[C@]12C[C@H](CC(=O)NCCc3ccccc3OC)C(=O)N(Cc3ccccc3)C1=C[C@H](C(C)C)O[C@@H]2C1CC1` to `CC(C)C[C@H](NC(=O)CC1CCCC1)C(=O)N1CCC[C@H]1C(=O)NCc1ccccc1`, the activation falls from 30.4% to 1.37%.

Going from `COc1ccc(OC)c(C(C)NC(=S)Nc2ccc(S(=O)(=O)Nc3ncccn3)cc2)c1` (centres undefined) to `COc1ccc(C(CC(=O)N2CCN(c3ccccc3)CC2)c2c(O)cc(OC)cc2OC)cc1` (centres undefined), the activation rises from 1.66% to 2.38%.

Going from `COc1ccc(C2c3ccc(O)cc3Oc3ncn(CCCO)c(=N)c32)cc1OC` (centres undefined) to `COc1cc(/C=N\NC(=O)c2nonc2N)c(OC)cc1Br`, the activation rises from 0.73% to 1.69%.

Compared with `C=CCN1C(=NC(=O)COc2ccccc2)SC2CS(=O)(=O)CC21` (centres undefined), `COCCCn1c(SCC(=O)NC2CCCC2)nnc1-c1ccccc1` is lower in activation: 2.44% for the first, 0.55% for the second.

First: Cc1ccc(C)n1-c1ccncc1
Second: CN1CCCc2nc(-c3ccccc3)ccc21
The activation of the first is higher: 2.15% for the first, 1.31% for the second.

Going from `COc1ccc(C(C(=O)Nc2c(C)cccc2C)N2CCN(c3ccc(C)cc3)CC2)cc1` (centres undefined) to `CCc1nc2ccc(C(=O)N3CCN(c4cccc(Cl)c4)CC3)cc2nc1CC`, the activation falls from 5.99% to 1.12%.

Compared with `O=C(Nc1ccccc1)c1ccc2nsnc2c1`, `CC(C)(C)NC(=O)c1cccc(NC(=O)Cc2ccc(Br)cc2)c1` is higher in activation: -0.47% for the first, 2.23% for the second.

Compared with `CCCN1CNC(=S)N(CCc2ccccc2)C1`, `CC1CCCCN1C(=S)NCc1ccccc1` (centres undefined) is higher in activation: 4.93% for the first, 5.09% for the second.

Going from `CCOc1ccc(Nc2nc(Cc3nnc(SCC(=O)NC4CCCC4)n3C)cs2)cc1` to `COc1ccc(N(C)C(=O)C2CCN(S(=O)(=O)c3cccc4nsnc34)CC2)cc1`, the activation falls from 11.9% to 2.99%.

Compared with `CCOc1ncccc1C(=O)OCC(=O)c1c[nH]c2ccccc12`, `CC(C)Nc1nnc(SCC(=O)c2c[nH]c3ccccc23)s1` is lower in activation: 14.1% for the first, 1.89% for the second.

First: CN[C@H]1C[C@H]2c3[nH]c4c(-c5ccccc5)cccc4c3CCN2C(=O)[C@H]1[C@H](C)O
Second: Clc1cccc2c1C1CC2CCN1Cc1ccccc1 (centres undefined)
The activation of the first is higher: 4.95% for the first, -1.9% for the second.

First: Cc1occc1C(=O)N/N=C/c1ccc(-c2cccc([N+](=O)[O-])c2)o1
Second: COC(=O)c1ccccc1NC(=O)CN(Cc1ccc(Cl)cc1)S(C)(=O)=O
The activation of the first is lower: 4.69% for the first, 8.09% for the second.

Compared with `Nc1ncnc2c1ncn2[C@@H]1O[C@H](C(=O)N[C@@H](CCc2ccccc2)C(=O)NCC(=O)N2CCOCC2)[C@@H](O)[C@H]1O`, `Cc1ccccc1N/C(SCc1ccc(Cl)cc1)=C(/C#N)C(N)=O` is higher in activation: 0.02% for the first, 6.27% for the second.

First: Cc1cc(C(=O)NNC(=S)Nc2ccccc2C)cs1
Second: O=c1cnnc(Nc2ccccc2F)[nH]1
The activation of the first is lower: 7.69% for the first, 19.6% for the second.

Going from `S=C(Nc1cccc(Br)c1)N1CCn2cccc2C1c1cccnc1` (centres undefined) to `Cc1cc(=O)[nH]c(Nc2cccc(Br)c2)n1`, the activation rises from 11.1% to 26.1%.
